Source: ChEMBL document CHEMBL3351600, “Sulfur, selenium and tellurium pseudopeptides: synthesis and biological evaluation” (Bioorg Med Chem, 2014)
pIC50: −log10 of the molar value.

Columns and labels:
MDA-MB-435 = experiment: Growth inhibition of human MDA-MB-435 cells after 48 hrs; assay type: functional; conditions: MDA-MB-435, 48 h
How it was run: (§1)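 NCI-60 human tumour cell line panel screen run at the US National Cancer Institute under its standard cytotoxicity protocol. It covers leukaemia, NSCLC, colon, CNS, melanoma, ovarian, renal, prostate and breast lines. An initial single-dose test was followed by five-dose testing with 48 h compound exposure.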

KM12 = experiment: Growth inhibition of human KM12 cells after 48 hrs; assay type: functional; conditions: KM12, 48 h; how it was run: as §1
M14 = experiment: Growth inhibition of human M14 cells after 48 hrs; assay type: functional; conditions: M14, 48 h; how it was run: as §1
[1] = Octanol-water partition coefficient, log P of the compound by HPLC analysis; assay type: physicochemical
How it was run: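 Lipophilicity was measured by reversed-phase HPLC on a Nucleosil C18 column with isocratic water/methanol (3:1) at 0.5 ml/min and UV detection at 230 and 245 nm. Dead time was set with thiourea (t0 0.728 min). Retention factor was k = (tR − t0)/t0, and log P came from a calibration against at least six reference compounds.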

NCI-H322M = experiment: Growth inhibition of human NCI-H322M cells after 48 hrs; assay type: functional; how it was run: as §1
[2] = Growth inhibition of human EKVX cells after 48 hrs; assay type: functional; how it was run: as §1
[3] = Growth inhibition of human NCI-ADR-RES cells after 48 hrs; assay type: functional; how it was run: as §1
MDA-MB-468 = experiment: Growth inhibition of human MDA-MB-468 cells after 48 hrs; assay type: functional; conditions: MDA-MB-468, 48 h; how it was run: as §1
K562 = experiment: Growth inhibition of human K562 cells after 48 hrs; assay type: functional; conditions: K562, 48 h; how it was run: as §1
SK-MEL-2 = experiment: Growth inhibition of human SK-MEL-2 cells after 48 hrs; assay type: functional; conditions: SK-MEL-2, 48 h; how it was run: as §1
Aspergillus niger = experiment: Antimicrobial activity against Aspergillus niger assessed as inhibition at 20 ug/6 mm disk after 1 to 2 days by agar diffusion assay; assay type: functional
How it was run: (§2)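 Standard agar diffusion: 6-mm paper disks loaded with 20 µg of compound were placed on inoculated plates. Inhibition-zone diameter (mm) was read after 1 and 2 days of growth.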

MDA-MB-231 = experiment: Growth inhibition of human MDA-MB-231 cells after 48 hrs; assay type: functional; conditions: MDA-MB-231, 48 h; how it was run: as §1
Candida albicans = experiment: Antimicrobial activity against Candida albicans assessed as inhibition at 20 ug/6 mm disk after 1 to 2 days by agar diffusion assay; assay type: functional; how it was run: as §2
TK-10 = experiment: Growth inhibition of human TK10 cells after 48 hrs; assay type: functional; conditions: TK-10, 48 h
How it was run: (§3)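 Run by the NCI 58-cell-line screen under its standard cytotoxicity protocol. Compounds were first tested at a single dose, then at five doses. Cells were exposed to compound for 48 h.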

[4] = Growth inhibition of human RPMI8226 cells after 48 hrs; assay type: functional; conditions: RPMI-8226, 48 h; how it was run: as §1
SW-620 = experiment: Growth inhibition of human SW620 cells after 48 hrs; assay type: functional; conditions: SW-620, 48 h; how it was run: as §3
[5] = Growth inhibition of human SF295 cells after 48 hrs; assay type: functional; conditions: SF-295, 48 h; how it was run: as §1
HOP-62 = experiment: Growth inhibition of human HOP62 cells after 48 hrs; assay type: functional; conditions: HOP-62, 48 h; how it was run: as §1
[6] = Growth inhibition of human UO31 cells after 48 hrs; assay type: functional; conditions: UO-31, 48 h; how it was run: as §3
A-431 = experiment: Cytotoxicity against human A431 cells assessed as cell viability after 24 hrs incubation by MTT assay; assay type: functional, cell-based; conditions: A-431, 24 h
How it was run: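 Cell lines came from DSMZ; primary human fibroblasts served as non-cancer controls. Cells were grown in medium with 10% FCS, seeded at 50,000 cells/ml, and grown 2 days at 37 °C, 10% CO2. Serial dilutions were then added for 24 h. MTT (final 0.5 mg/ml) was added for 2 h. Formazan was pelleted, PBS-washed, dissolved in isopropanol/0.4% HCl and read at 590 nm. Two parallel experiments were run. IC50 was taken as the concentration giving 50% of untreated-control absorbance.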

[7] = Growth inhibition of human OVCAR3 cells after 48 hrs; assay type: functional; conditions: OVCAR-3, 48 h; how it was run: as §1
[8] = Growth inhibition of human HCT15 cells after 48 hrs; assay type: functional; conditions: HCT-15, 48 h; how it was run: as §1
Pseudomonas aeruginosa = experiment: Antimicrobial activity against Pseudomonas aeruginosa assessed as inhibition at 20 ug/6 mm disk after 1 to 2 days by agar diffusion assay; assay type: functional; how it was run: as §2
NCI-H460 = experiment: Growth inhibition of human NCI-H460 cells after 48 hrs; assay type: functional; conditions: NCI-H460, 48 h; how it was run: as §1
[9] = Growth inhibition of human OVCAR5 cells after 48 hrs; assay type: functional; conditions: OVCAR-5, 48 h; how it was run: as §1
NCI-H226 = experiment: Growth inhibition of human NCI-H226 cells after 48 hrs; assay type: functional; conditions: NCI-H226, 48 h; how it was run: as §1
SF-268 = experiment: Growth inhibition of human SF268 cells after 48 hrs; assay type: functional; conditions: SF-268, 48 h; how it was run: as §1
HT-29 = experiment: Growth inhibition of human HT-29 cells after 48 hrs; assay type: functional; conditions: HT-29, 48 h; how it was run: as §1
DU-145 = experiment: Growth inhibition of human DU145 cells after 48 hrs; assay type: functional; conditions: DU-145, 48 h; how it was run: as §1
Micrococcus luteus = experiment: Antimicrobial activity against Micrococcus luteus assessed as inhibition at 20 ug/6 mm disk after 1 to 2 days by agar diffusion assay; assay type: functional; how it was run: as §2
[10] = read-out: pLC50 (the source's name) (converted)

Structure (SMILES): COc1ccc(N(CC(=O)NCCC[Te]c2ccccc2)C(=O)CNC(=O)OC(C)(C)C)cc1
- GI50 (MDA-MB-435): 3.31 µM
- CC50 (MDA-MB-435; [10]): 51.3 µM
- TGI (MDA-MB-435; read-out: pTGI (converted)): 13.5 µM
- GI50 (KM12): 3.31 µM
- CC50 (KM12; [10]): 43.7 µM
- TGI (KM12; read-out: pTGI (converted)): 11.5 µM
- GI50 (M14): 3.55 µM
- CC50 (M14; [10]): 45.7 µM
- TGI (M14; read-out: pTGI (converted)): 10.7 µM
- logP [1]: 4.2
- GI50 (NCI-H322M): 2.29 µM
- CC50 (NCI-H322M; [10]): > 100 µM
- TGI (NCI-H322M; read-out: pTGI (converted)): 6.61 µM
- GI50 [2]: 0.324 µM
- CC50 [2, 10]: > 100 µM
- TGI ([2]; read-out: pTGI (converted)): 2.34 µM
- GI50 [3]: 2.88 µM
- LC50 [3]: > 100 µM
- TGI ([3]; read-out: pTGI (converted)): 7.24 µM
- GI50 (MDA-MB-468): 3.16 µM
- LC50 (MDA-MB-468): 60.3 µM
- TGI (MDA-MB-468; read-out: pTGI (converted)): 11 µM
- GI50 (K562): 5.5 µM
- CC50 (K562; [10]): > 100 µM
- TGI (K562; read-out: pTGI (converted)): > 100 µM
- GI50 (SK-MEL-2): 3.02 µM
- CC50 (SK-MEL-2; [10]): > 100 µM
- TGI (SK-MEL-2; read-out: pTGI (converted)): 6.76 µM
- diameter of the inhibition zone (DIZ) (Aspergillus niger): 0 mm
- GI50 (MDA-MB-231): 1.91 µM
- TGI (MDA-MB-231; read-out: pTGI (converted)): 3.89 µM
- diameter of the inhibition zone (DIZ) (Candida albicans): 0 mm
- GI50 (TK-10): 3.89 µM
- LC50 (TK-10): 100 µM
- TGI (TK-10; read-out: pTGI (converted)): 10.7 µM
- GI50 [4]: 2.4 µM
- CC50 [4, 10]: > 100 µM
- TGI ([4]; read-out: pTGI (converted)): 7.24 µM
- GI50 (SW-620): 3.47 µM
- CC50 (SW-620; [10]): > 100 µM
- TGI (SW-620; read-out: pTGI (converted)): 14.5 µM
- GI50 [5]: 1.29 µM
- CC50 [5, 10]: > 100 µM
- TGI ([5]; read-out: pTGI (converted)): 4.07 µM
- GI50 (HOP-62): 2.19 µM
- CC50 (HOP-62; [10]): 11 µM
- TGI (HOP-62; read-out: pTGI (converted)): 4.68 µM
- GI50 [6]: 2.4 µM
- LC50 [6]: > 100 µM
- TGI ([6]; read-out: pTGI (converted)): 9.12 µM
- pIC50 (A-431): 5.30
- GI50 [7]: 3.02 µM
- CC50 [7, 10]: 100 µM
- TGI ([7]; read-out: pTGI (converted)): 7.94 µM
- GI50 [8]: 3.16 µM
- CC50 [8, 10]: 93.3 µM
- TGI ([8]; read-out: pTGI (converted)): 10.5 µM
- diameter of the inhibition zone (DIZ) (Pseudomonas aeruginosa): 10 mm
- GI50 (NCI-H460): 0.447 µM
- CC50 (NCI-H460; [10]): 7.59 µM
- TGI (NCI-H460; read-out: pTGI (converted)): 1.86 µM
- GI50 [9]: 3.02 µM
- LC50 [9]: 38.9 µM
- TGI ([9]; read-out: pTGI (converted)): 7.41 µM
- GI50 (NCI-H226): 2.29 µM
- CC50 (NCI-H226; [10]): 79.4 µM
- TGI (NCI-H226; read-out: pTGI (converted)): 5.37 µM
- GI50 (SF-268): 2.69 µM
- CC50 (SF-268; [10]): 100 µM
- TGI (SF-268; read-out: pTGI (converted)): 7.59 µM
- GI50 (HT-29): 3.8 µM
- CC50 (HT-29; [10]): > 100 µM
- TGI (HT-29; read-out: pTGI (converted)): 13.8 µM
- GI50 (DU-145): 2.88 µM
- LC50 (DU-145): 30.9 µM
- TGI (DU-145; read-out: pTGI (converted)): 7.59 µM
- diameter of the inhibition zone (DIZ) (Micrococcus luteus): 7 mm
